Shown are actives, neighbours in structure and some others; about 1.8% of the full set was active somewhere.
SENP1 FRET inh = SENP1 (human) catalytic domain inhibition; Q9P0U3; 0.21% of 360,000 active; recombinant SENP1 catalytic domain, CyPet-SUMO1-YPet FRET cleavage; inhibition, % at 10 µM; AID 624204;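 active = inhibition at least 30% at 10 µM, raw YFP signal under a set limit, fluorescence ratio 0.5 to 1.5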
Target sequence (Q9P0U3 419-644 limits assumed): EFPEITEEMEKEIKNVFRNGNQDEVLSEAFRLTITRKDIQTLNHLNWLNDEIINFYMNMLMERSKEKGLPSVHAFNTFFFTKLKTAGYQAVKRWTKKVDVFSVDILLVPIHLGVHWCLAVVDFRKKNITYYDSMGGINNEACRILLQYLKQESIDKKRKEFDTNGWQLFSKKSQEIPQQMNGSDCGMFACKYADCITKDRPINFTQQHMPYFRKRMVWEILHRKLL
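System: Recombinant human SENP1 catalytic domain, His6-tagged | Incubation: Enzyme reaction for 50 min at room temperature, dark | Medium: Tris pH 8 with BME, BSA, NP40 and catalase | Also added: 25 nM SUMO1 FRET substrate | Compound: 10 µM single point, 0.5% DMSO | Measured by: FRET fluorescence in CFP and YFP emission channels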
CSN inh = CSN deneddylation inhibition. Q92905. Purified CSN, SCF-Nedd8-OG deneddylation, fluorescence polarization. inhibition, % at 12.5 µM. 0.38% of 360,000 active;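 active = pattern-corrected inhibition above about 35%, with an unprinted fluorescence ratio check between 0.5 and 1.5, limit read from the data, passing the limit was not always enough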
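Schedule: reaction 90 min, room temperature / Assay system: HEK293T-derived human Csn5 enzyme / Input: Csn5 at 0.24 nM final / Measure: inhibition of Csn5 cleavage, % / Control set: substrate-only high control, full reaction low control / Technique: fluorescence polarization of the substrate / Buffer or medium: Tris/NaCl/DTT buffer, pH 7.5 / Reagent: SCFSkp2-Nedd8OG substrate at 10 nM final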
TPT1 inhibitor = C. albicans TPT1 enzyme inhibition | recombinant caTPT1, FP RNA substrate dephosphorylation | inhibition, % at 5 µM | 0.81% of 300,000 active;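 active = inhibition above the mean of all tested compounds plus 3 SD, set per screening campaign, cut at about 24% in these data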
HNF4A DNA FP = change in binding of human HNF4 alpha to DNA; P41235; HNF4a-FITC DNA binding, fluorescence polarization, 1 h; activity change, % at 10 µM; 0.3% of 360,000 active; AID 1224865; in the data active = activity change above about 30%, passing the limit was not always enough
Target sequence (P41235 whole entry, looked up): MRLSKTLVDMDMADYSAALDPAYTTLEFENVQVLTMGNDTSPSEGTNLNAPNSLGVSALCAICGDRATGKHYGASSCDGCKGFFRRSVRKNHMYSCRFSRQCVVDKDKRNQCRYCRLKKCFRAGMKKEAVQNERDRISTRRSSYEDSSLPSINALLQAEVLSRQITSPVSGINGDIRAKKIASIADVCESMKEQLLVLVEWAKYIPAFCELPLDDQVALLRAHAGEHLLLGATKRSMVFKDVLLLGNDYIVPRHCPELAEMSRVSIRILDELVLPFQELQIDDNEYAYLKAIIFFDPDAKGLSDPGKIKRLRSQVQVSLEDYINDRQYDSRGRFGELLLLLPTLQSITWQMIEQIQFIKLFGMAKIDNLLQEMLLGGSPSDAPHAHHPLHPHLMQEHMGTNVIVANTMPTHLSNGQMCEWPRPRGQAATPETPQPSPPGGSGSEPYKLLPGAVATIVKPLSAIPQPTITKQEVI
Rpn11 inh = blocks the human proteasome subunit Rpn11; human 26S proteasome, Ub4-pepOG fluorescence polarization; 20S core pre-blocked with epoxomicin; calls only at 20 µM; 0.59% of 360,000 active; AID 588493;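 active = inhibition at 20 µM, scaled to each plate's controls, above about 33%, limit read from the data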
SUMO HTRF inh = inhibitors of human SUMOylation (UBC9); HTRF SUMOylation assay, SAE1/SAE2 + UBC9, in vitro; 0.36% of 290,000 active; P63279; inhibition, % at 35 µM; in the data active = inhibition above about 50%, passing the limit was not always enough
Large screens that a line does not name were inactive.

CCOC(=O)c1ccc2c(c1)C1C=CCC1C(C(=O)O)N2 (stereo not given)	SUMO HTRF inh 59.6 (no result: SENP1 FRET inh, CSN inh, HNF4A DNA FP, Rpn11 inh)
Cc1ccc2c(c1C)NC(C(=O)O)C1CC=CC21 (stereo not given)	TPT1 inhibitor 26.0, SUMO HTRF inh 58.1
N#CC(C(=O)NCCc1ccccc1)c1nc2ccccc2nc1N1CCOCC1 (stereo not given)	CSN inh 39 (not shown: Rpn11 inh)
COc1cc(/C=C2\SC(N)=NC2=O)ccc1OCC(=O)Nc1ccc(C)cc1	none
O=C(NCc1cccc(C(F)(F)F)c1)c1cccc2c1C(=O)c1ccc(N3CCC(Cc4ccccc4)CC3)cc1S2(=O)=O	none (no result: TPT1 inhibitor, SUMO HTRF inh)
CCCOc1ccc(CNC(=S)NCc2ccc(OC(C)C)cc2)cc1	none
O=[N+]([O-])c1ccc(O)c(/C=N\N=C2c3ccccc3-c3ccccc32)c1	SENP1 FRET inh 58.1
C=CC[n+]1c(C)csc1Nc1cccc(Br)c1	none
Nc1c(C(=O)NCc2ccc(F)cc2)c2nc3ccccc3nc2n1CCCN1CCOCC1	none
COc1ccc(Cc2c(-c3ccco3)nc3ccc(Cl)cn23)c(C)c1	CSN inh 40 (no result: TPT1 inhibitor, SUMO HTRF inh)
CC(=O)N1N=C(c2cccc(Br)c2)OC12CCCC2	none
Cc1ccc2nc3c(cc(S(=O)(=O)c4ccccc4)c(=N)n3Cc3ccco3)c(=O)n2c1	SUMO HTRF inh 80
Cc1ccccc1CN1CCN(CC(=O)NCc2ccc3c(c2)OCO3)C1=O	none
Cc1c(OC(C)C(=O)NCCN2CCOCC2)ccc2c3c(c(=O)oc12)CCCC3 (stereo not given)	CSN inh 41
O=C(Nc1ccccc1Cc1ccccc1)c1ccccc1NS(=O)(=O)c1ccc(Cl)s1	SUMO HTRF inh 58.5
Cc1c2c(cc3c1[nH]c1ccccc13)C=NCC2	CSN inh 65, HNF4A DNA FP 64 (not shown: TPT1 inhibitor, Rpn11 inh, SUMO HTRF inh)
Cc1ccc(-c2csc3ncnc(-n4nnc5ccccc54)c23)cc1C	none
Cc1cc(OC(C(=O)O)c2ccccc2)c2c(C)c(Cc3ccccc3)c(=O)oc2c1 (stereo not given)	SUMO HTRF inh 51
Cc1cc(=O)oc(C)c1C(=O)n1nc(C)c2c1C[C@@H]1[C@H]2C1(C)C	HNF4A DNA FP 52
Cc1cccc(N2CC(C(=O)Nc3nnc(SCCN4CCOCC4)s3)CC2=O)c1 (stereo not given)	none
CC1(C(=O)NS(=O)(=O)c2ccc(F)cc2F)CCN1C(=O)CC1CC1 (stereo not given)	none (no result: TPT1 inhibitor, SUMO HTRF inh)
COc1cc2c(cc1OC)C(C)=NC1(CCCCC1)C2	SUMO HTRF inh 59
O=C(O)C1Nc2c(C(=O)N3CCOCC3)cccc2C2C=CCC12 (stereo not given)	CSN inh 35.3
COc1ccccc1Oc1c(C)oc2c(CN3CCOCC3)c(O)ccc2c1=O	none
CC1CCCCC1NC(=O)c1cc2c(=O)n3ccccc3nc2n1C (stereo not given)	SUMO HTRF inh 58.0
CCOC(=O)CC(=O)CSc1nc2sc(C)cc2c(=O)n1Cc1ccco1	none
O=C(O)c1cc(-c2ccc(/C=c3\sc4nc5ccc(Br)cc5n4c3=O)o2)ccc1Cl	TPT1 inhibitor 71 (no result: SENP1 FRET inh, CSN inh, HNF4A DNA FP, Rpn11 inh)
COc1ccc(-c2[nH][nH]c(=O)c2NC(=O)c2ccc(C)cc2)cc1	none (no result: TPT1 inhibitor, SUMO HTRF inh)
CC(C)(C)c1cc(S(=O)(=O)CCc2ccccn2)cc(C(C)(C)C)c1F	none
CCN(Cc1ccccc1)C(=S)Nc1cc(C(=O)OC)ccc1C(=O)OC	HNF4A DNA FP 33
CCCCC(=O)Nc1nnc(S(=O)(=O)N(CC)c2ccc(OC)cc2)s1	none (no result: TPT1 inhibitor)
O=C(N/N=C/c1ccc(-c2cccc([N+](=O)[O-])c2)o1)[C@H]1C[C@@H]1c1ccccc1	none
O=C(c1cc(-c2ccc(Cl)cc2)nc2ccccc12)N1CCC1	none (no result: SUMO HTRF inh)
C=CC1(C)CN(Cc2ccco2)S(=O)(=O)c2c(F)cccc2O1 (stereo not given)	none (no result: TPT1 inhibitor, SUMO HTRF inh)
COc1cccc(C#CC2=CC(=O)CC(C)(C)C2)c1	none (no result: TPT1 inhibitor, SUMO HTRF inh)
CCOC(=O)N1CCN(C(=O)c2cccn3c(=O)c4cc(Br)ccc4nc23)CC1	SUMO HTRF inh 51
CC(C)=C1C2CCC1C1C(=O)N(c3ccc4c(c3)OCO4)C(=O)C21 (stereo not given)	none
COc1cc(-c2cc(C(=O)Nc3ccc(O)cc3)c3ccccc3n2)cc(OC)c1OC	none
COc1cccc(C(=O)NC2CC3CCCC(C2)N3CC(=O)Nc2ccccc2)c1 (stereo not given)	CSN inh 62
CCCCCCSc1ccc(-c2nc3ccc(C)cn3c2NC2CCCCC2)cc1	none (no result: SUMO HTRF inh)
COc1ccc(NC(=O)C2CCN(S(=O)(=O)c3ccc4c(c3)NC(=O)C(C)S4)CC2)cc1 (stereo not given)	none
CCOC(=O)C1=C(O)/C(=C\c2ccc(CNC(=O)C(=O)Nc3ccccc3)o2)N=C1C	CSN inh 41
O=C(N/N=C1\C/C(=N\NC(=O)c2ccncc2)c2ccccc21)c1ccncc1	SUMO HTRF inh 52
Cn1c(C(=O)N2CCN(C(=O)c3ccco3)CC2)cc2c(=O)n3ccccc3nc21	SUMO HTRF inh 57.7
Cc1ccc(N(C(=O)Nc2ccccc2)C2=NCC(C)S2)cc1 (stereo not given)	HNF4A DNA FP 33
COc1ccc([N+](=O)[O-])cc1N(CC(=O)NCCSc1ccccc1)S(C)(=O)=O	none
Cc1c(Cl)cccc1NS(=O)(=O)c1ccc2c(c1)C1C=CCC1C(c1ccc(C(=O)O)cc1)N2 (stereo not given)	SUMO HTRF inh 97
Oc1c(Br)cc(Br)cc1CNc1cccc2cccnc12	SUMO HTRF inh 74.9
Cn1c(SCC(=O)N/N=C/C=C\c2ccccc2[N+](=O)[O-])nc2ccccc21	none
CCOC(=O)c1ccc(-n2cncn2)nc1	none
Cc1cnc(CNC(=O)c2ccc(OC3CCN(C(=O)C4CC4)CC3)cc2)cn1	HNF4A DNA FP 40
Cc1cc(N)ccc1N1CCCC1	Rpn11 inh active
Cn1c(/C=C/c2ccc(Cl)cc2)c([N+](=O)[O-])c(=O)n(C)c1=O	SENP1 FRET inh 34
